Measurements reported in ChEMBL document CHEMBL1137919, “Dipeptidyl aspartyl fluoromethylketones as potent caspase inhibitors: SAR of the N-protecting group” (Bioorg Med Chem Lett, 2004).

Experiments:
HeLa = test: Protecting effect against apoptosis induced by TNF-alpha in HeLa cells was determined; format: functional, Homo sapiens
Outline: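 HeLa cells exposed to TNF-a to induce apoptosis, with test inhibitor present. Viability read out as calcein AM uptake. The value reported is the inhibitor concentration giving 50% cell protection.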

[1] = Percent survival of the mice after 6 hr treatment was determined after induction of apoptosis by anti-Fas antibody; Dose is 0.25 mg/kg; format: functional; conditions: Mus musculus
Outline: (§1)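 Mouse anti-Fas lethality model: mice given 8 µg anti-Fas monoclonal antibody (clone JO-2) IV, then 5 min later an IV dose of inhibitor (0.25–10 mg/kg) or vehicle. The aqueous vehicle contained 50 mM Tris–HCl. Six mice per group. Survivors were counted at 1, 3, 6 and 24 h and at 5 days, expressed as % of the animals in the group.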

[2] = Percent survival of the mice after 5 days treatment was determined after induction of apoptosis by anti-Fas antibody; Dose is 0.5 mg/kg; format: functional; conditions: Mus musculus, 120 h; outline: as §1
[3] = Percent survival of the mice after 1 hr treatment was determined after induction of apoptosis by anti-Fas antibody; Dose is 1 mg/kg; format: functional; conditions: Mus musculus; outline: as §1
[4] = Inhibition concentration required against factor Xa
Caspase-9 = target: T1, Caspase-9 (Homo sapiens, UniProt P55211); test: Inhibition concentration required against caspase-9
T1 sequence (P55211 whole entry): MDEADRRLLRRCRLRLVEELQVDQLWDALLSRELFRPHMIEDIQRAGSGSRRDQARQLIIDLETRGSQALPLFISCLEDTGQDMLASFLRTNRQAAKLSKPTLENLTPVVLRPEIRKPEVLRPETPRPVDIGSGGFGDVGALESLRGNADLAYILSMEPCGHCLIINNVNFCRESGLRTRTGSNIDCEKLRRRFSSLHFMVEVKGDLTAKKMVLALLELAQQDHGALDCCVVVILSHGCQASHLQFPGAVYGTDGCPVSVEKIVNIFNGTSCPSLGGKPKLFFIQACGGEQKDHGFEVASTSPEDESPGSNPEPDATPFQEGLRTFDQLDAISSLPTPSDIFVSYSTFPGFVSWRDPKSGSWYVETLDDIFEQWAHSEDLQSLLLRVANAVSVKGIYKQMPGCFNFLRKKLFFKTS

[5] = Percent survival of the mice after 5 days treatment was determined after induction of apoptosis by anti-Fas antibody; Dose is 0.25 mg/kg; format: functional; conditions: Mus musculus, 120 h; outline: as §1
[6] = Percent survival of the mice after 1 hr treatment was determined after induction of apoptosis by anti-Fas antibody; Dose is 0.5 mg/kg; format: functional; conditions: Mus musculus; outline: as §1
[7] = Inhibition concentration required against caspase-1
[8] = Percent survival of the mice after 1 hr treatment was determined after induction of apoptosis by anti-Fas antibody; Dose is 0.25 mg/kg; format: functional; conditions: Mus musculus; outline: as §1
Caspase-7 = target: T2, Caspase-7 (Homo sapiens, UniProt P55210); test: Inhibition concentration required against caspase-7
T2 sequence (P55210 whole entry): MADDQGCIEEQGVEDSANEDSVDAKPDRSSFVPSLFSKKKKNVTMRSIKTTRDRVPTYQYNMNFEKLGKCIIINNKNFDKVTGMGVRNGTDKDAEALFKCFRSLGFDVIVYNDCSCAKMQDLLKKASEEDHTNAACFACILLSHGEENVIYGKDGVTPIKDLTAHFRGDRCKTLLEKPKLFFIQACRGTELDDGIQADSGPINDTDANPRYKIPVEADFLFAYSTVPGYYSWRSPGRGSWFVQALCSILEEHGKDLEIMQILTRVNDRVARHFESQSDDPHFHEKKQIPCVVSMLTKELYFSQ

[9] = Percent survival of the mice after 5 days treatment was determined after induction of apoptosis by anti-Fas antibody; Dose is 0 mg/kg; format: functional, Mus musculus; outline: as §1
[10] = Percent survival of the mice after 24 hr treatment was determined after induction of apoptosis by anti-Fas antibody; Dose is 0.5 mg/kg; format: functional; conditions: Mus musculus; outline: as §1
[11] = Percent survival of the mice after 24 hr treatment was determined after induction of apoptosis by anti-Fas antibody; Dose is 0 mg/kg; format: functional, Mus musculus; outline: as §1
[12] = Percent survival of the mice after 1 hr treatment was determined after induction of apoptosis by anti-Fas antibody; Dose is 0 mg/kg; format: functional, Mus musculus; outline: as §1
[13] = Percent survival of the mice after 6 hr treatment was determined after induction of apoptosis by anti-Fas antibody; Dose is 0.5 mg/kg; format: functional; conditions: Mus musculus; outline: as §1
[14] = Percent survival of the mice after 5 days treatment was determined after induction of apoptosis by anti-Fas antibody; Dose is 1 mg/kg; format: functional; conditions: Mus musculus, 120 h; outline: as §1
[15] = Percent survival of the mice after 6 hr treatment was determined after induction of apoptosis by anti-Fas antibody; Dose is 1 mg/kg; format: functional; conditions: Mus musculus; outline: as §1
[16] = Percent survival of the mice after 24 hr treatment was determined after induction of apoptosis by anti-Fas antibody; Dose is 10 mg/kg; format: functional; conditions: Mus musculus; outline: as §1
[17] = Percent survival of the mice after 6 hr treatment was determined after induction of apoptosis by anti-Fas antibody; Dose is 10 mg/kg; format: functional; conditions: Mus musculus; outline: as §1
Caspase-3 = target: T3, Caspase-3 (Homo sapiens, UniProt P42574); test: Inhibitory activity against human recombinant caspase-3
T3 sequence (P42574 whole entry): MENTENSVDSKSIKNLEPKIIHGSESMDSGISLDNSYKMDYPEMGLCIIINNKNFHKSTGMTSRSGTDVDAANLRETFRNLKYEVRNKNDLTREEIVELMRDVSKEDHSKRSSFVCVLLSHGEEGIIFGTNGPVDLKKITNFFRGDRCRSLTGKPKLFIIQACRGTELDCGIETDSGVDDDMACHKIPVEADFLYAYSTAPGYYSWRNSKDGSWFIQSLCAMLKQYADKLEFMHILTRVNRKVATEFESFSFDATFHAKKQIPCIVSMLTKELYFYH

[18] = target: T4, Calpain-1 catalytic subunit (Homo sapiens, UniProt P07384); test: Inhibition concentration required against calpain-1
T4 sequence (P07384 whole entry): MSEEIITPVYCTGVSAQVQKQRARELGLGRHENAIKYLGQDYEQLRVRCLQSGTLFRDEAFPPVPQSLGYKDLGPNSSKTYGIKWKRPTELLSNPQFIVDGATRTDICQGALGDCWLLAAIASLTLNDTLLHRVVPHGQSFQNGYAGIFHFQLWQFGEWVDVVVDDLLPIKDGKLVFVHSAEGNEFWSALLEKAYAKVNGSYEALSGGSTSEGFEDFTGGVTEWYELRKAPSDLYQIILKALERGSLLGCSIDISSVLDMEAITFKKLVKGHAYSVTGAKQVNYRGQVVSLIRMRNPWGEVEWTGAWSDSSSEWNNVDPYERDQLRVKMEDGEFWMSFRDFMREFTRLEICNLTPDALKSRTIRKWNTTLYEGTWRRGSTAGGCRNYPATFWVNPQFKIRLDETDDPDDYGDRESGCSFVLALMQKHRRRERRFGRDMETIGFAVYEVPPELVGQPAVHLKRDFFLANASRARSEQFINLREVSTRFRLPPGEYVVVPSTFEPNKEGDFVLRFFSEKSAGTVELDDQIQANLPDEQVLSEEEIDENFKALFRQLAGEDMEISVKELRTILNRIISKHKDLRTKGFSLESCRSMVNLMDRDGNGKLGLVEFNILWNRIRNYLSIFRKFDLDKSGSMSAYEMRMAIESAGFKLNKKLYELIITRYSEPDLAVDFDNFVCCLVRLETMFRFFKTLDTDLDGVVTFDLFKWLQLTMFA

[19] = Percent survival of the mice after 1 hr treatment was determined after induction of apoptosis by anti-Fas antibody; Dose is 10 mg/kg; format: functional; conditions: Mus musculus; outline: as §1
[20] = Percent survival of the mice after 24 hr treatment was determined after induction of apoptosis by anti-Fas antibody; Dose is 1 mg/kg; format: functional; conditions: Mus musculus; outline: as §1
[21] = Percent survival of the mice after 6 hr treatment was determined after induction of apoptosis by anti-Fas antibody; Dose is 0 mg/kg; format: functional, Mus musculus; outline: as §1
[22] = Percent survival of the mice after 3h treatment was determined after induction of apoptosis by anti-Fas antibody; Dose is 10 mg/kg; format: functional; conditions: Mus musculus; outline: as §1
Caspase-8 = Caspase-8 (Homo sapiens, UniProt Q14790); test: Inhibition concentration required against caspase-8
[23] = Inhibition concentration required against cathepsin B; set-up: species or system Homo sapiens
[24] = Percent survival of the mice after 24 hr treatment was determined after induction of apoptosis by anti-Fas antibody; Dose is 0.25 mg/kg; format: functional; conditions: Mus musculus; outline: as §1
[25] = Percent survival of the mice after 3h treatment was determined after induction of apoptosis by anti-Fas antibody; Dose is 0 mg/kg; format: functional, Mus musculus; outline: as §1
[26] = Percent survival of the mice after 3h treatment was determined after induction of apoptosis by anti-Fas antibody; Dose is 0.25 mg/kg; format: functional; conditions: Mus musculus; outline: as §1
[27] = Percent survival of the mice after 5 days treatment was determined after induction of apoptosis by anti-Fas antibody; Dose is 10 mg/kg; format: functional; conditions: Mus musculus, 120 h; outline: as §1
[28] = Percent survival of the mice after 3h treatment was determined after induction of apoptosis by anti-Fas antibody; Dose is 1 mg/kg; format: functional; conditions: Mus musculus; outline: as §1
[29] = Percent survival of the mice after 3h treatment was determined after induction of apoptosis by anti-Fas antibody; Dose is 0.5 mg/kg; format: functional; conditions: Mus musculus; outline: as §1

Sequence of Caspase-8 (Q14790 217-374 limits assumed): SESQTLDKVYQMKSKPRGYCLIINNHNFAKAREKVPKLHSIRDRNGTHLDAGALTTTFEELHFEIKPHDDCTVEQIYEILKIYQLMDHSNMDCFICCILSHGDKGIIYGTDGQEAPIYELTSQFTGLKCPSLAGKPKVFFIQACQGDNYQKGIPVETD
Sequence of Caspase-8 (Q14790 385-479 limits assumed): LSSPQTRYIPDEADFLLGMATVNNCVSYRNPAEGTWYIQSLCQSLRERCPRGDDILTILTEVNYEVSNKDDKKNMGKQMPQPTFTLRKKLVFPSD

Compound: CC(C)[C@H](NC(=O)OCc1ccccc1)C(=O)NC(CC(=O)O)C(=O)CF (stereo not given in full)
- Protection (HeLa): 250 nM

Compound: COC(=O)N[C@H](C(=O)NC(CC(=O)O)C(=O)CF)C(C)C (stereo not given in full)
- Protection (HeLa): 500 nM

Compound: CC(C)[C@H](NC(=O)OCc1ccc(F)cc1)C(=O)NC(CC(=O)O)C(=O)CF (stereo not given in full)
- Protection (HeLa): 150 nM

Compound: CC(C)[C@H](NC(=O)OCc1ccc(Cl)cc1Cl)C(=O)NC(CC(=O)O)C(=O)CF (stereo not given in full)
- survival at 0.25 mg/kg [1]: 83%
- survival at 0.5 mg/kg [2]: 50%
- survival at 1 mg/kg [3]: 100%
- IC50 [4]: > 100 µM
- IC50 (Caspase-9): 9 nM
- survival at 0.25 mg/kg [5]: 16%
- survival at 0.5 mg/kg [6]: 100%
- IC50 [7]: 26 nM
- survival at 0.25 mg/kg [8]: 100%
- IC50 (Caspase-7): 10 nM
- Survival [9]: 0%
- survival at 0.5 mg/kg [10]: 50%
- Survival [11]: 0%
- Survival [12]: 0%
- survival at 0.5 mg/kg [13]: 83%
- survival at 1 mg/kg [14]: 100%
- survival at 1 mg/kg [15]: 100%
- survival at 10 mg/kg [16]: 100%
- survival at 10 mg/kg [17]: 100%
- IC50 (Caspase-3): 25 nM
- IC50 [18]: ~5 µM
- survival at 10 mg/kg [19]: 100%
- survival at 1 mg/kg [20]: 100%
- Survival [21]: 0%
- survival at 10 mg/kg [22]: 100%
- Protection (HeLa): 100 nM
- IC50 (Caspase-8): 6 nM
- IC50 [23]: ~10 µM
- survival at 0.25 mg/kg [24]: 33%
- Survival [25]: 0%
- survival at 0.25 mg/kg [26]: 100%
- survival at 10 mg/kg [27]: 100%
- survival at 1 mg/kg [28]: 100%
- survival at 0.5 mg/kg [29]: 100%

Compound: CC(C)[C@H](NC(=O)OCc1ccc(Cl)c(Cl)c1)C(=O)NC(CC(=O)O)C(=O)CF (stereo not given in full)
- Protection (HeLa): 150 nM

Compound: CC(C)[C@H](NC(=O)OCc1cc(Cl)ccc1Cl)C(=O)NC(CC(=O)O)C(=O)CF (stereo not given in full)
- Protection (HeLa): 100 nM

Compound: CC(C)[C@H](NC(=O)OCC1CCCC1)C(=O)NC(CC(=O)O)C(=O)CF (stereo not given in full)
- Protection (HeLa): 300 nM
